Bioassay records: PubChem, several laboratories
Most compounds without a hit are left out; they make up all but 2.6% or so of the library.
NPY Y2 blocker – NPY-Y2 (human) receptor antagonism. P49146. hit rate 0.99% among 140,000. NPY-Y2 expressing cells, antagonist mode. AID 793. inhibition, % at 2.7 µM; in the data active = inhibition above about 17%;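 also: 0% = vehicle with agonist challenge and 100% = reference antagonist with challenge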
Target sequence (P49146 whole entry, looked up): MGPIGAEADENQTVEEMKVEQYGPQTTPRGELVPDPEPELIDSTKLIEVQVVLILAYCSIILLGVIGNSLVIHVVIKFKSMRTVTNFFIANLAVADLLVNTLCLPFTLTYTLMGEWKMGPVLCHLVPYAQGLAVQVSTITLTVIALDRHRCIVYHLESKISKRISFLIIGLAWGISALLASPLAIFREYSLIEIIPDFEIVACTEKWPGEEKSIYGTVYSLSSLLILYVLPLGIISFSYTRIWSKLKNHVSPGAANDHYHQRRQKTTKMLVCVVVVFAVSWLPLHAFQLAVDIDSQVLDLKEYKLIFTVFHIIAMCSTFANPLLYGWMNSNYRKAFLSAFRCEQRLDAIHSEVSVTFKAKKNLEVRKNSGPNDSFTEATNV
MT stabilizer – microtubule stabilizers in HeLa cells; HeLa tubulin immunostaining HCS, 24 h; share of cells brighter than vehicle mean+2SD; % tubulin-high responders, % at 10 µM; hit rate 0.83% among 200,000;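 active = plate Z-score above 3 for both tubulin-high and condensed-nucleus cell shares, with cell loss under 80%, at 10 µM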;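 also: anti alpha tubulin signal scored within the nucleus-defined area of each cell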
NPY-Y2 PAM-ag – human NPY-Y2 potentiation or agonism, primary screen; hit rate 0.45% among 220,000; cells expressing NPY-Y2, potentiator/agonist read-out; activation, % at 3.6 µM; P49146; in the data active = activation above about 27%;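 also: cells stimulated with NPY near EC25 plus isoproterenol at EC100; 0% = vehicle plus submaximal agonist and 100% = vehicle plus saturating agonist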
NPY-Y1 antag – antagonists of human neuropeptide Y receptor Y1; hit rate 1% among 200,000; HEK293-CNG Y1 cells, membrane potential fluorescence; NPY at EC95, then isoproterenol; P25929; inhibition, % at 3.6 µM; AID 1040;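 active = inhibition above the campaign mean inhibition of all tested compounds plus 3 SD, cut at about 20% in these data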;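 also: 0% = DMSO wells given NPY plus isoproterenol and 100% = isoproterenol alone without NPY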
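Material: Y1- and CNG-channel-expressing HEK293 cells / Probe or stimulus: NPY 25 nM then isoproterenol 1 µM plus Ro 20-1724 25 µM / Doses: 3.6 µM single dose, DMSO 0.4% / Schedule: compound incubation 1 h at room temperature, readout 45 min post-stimulation / Signal: membrane potential fluorescence / Benchmarks: isoproterenol-only wells as full block versus NPY-plus-isoproterenol wells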
NPY-Y1 PAM-ag – potentiates or activates human NPY-Y1 receptor; P25929; NPY-Y1 expressing cells, potentiator/agonist activation; activation, % at 3.6 µM; hit rate 0.37% among 220,000; in the data active = activation above about 33%, passing the limit was not always enough;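 also: cells stimulated with NPY at EC10 then isoproterenol at EC100; 0% = low agonist plus stimulus and 100% = saturating agonist plus stimulus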
b-catenin transl – beta-catenin nuclear translocation modulation; HeLa beta-catenin nuclear translocation, immunofluorescence imaging; nuclear translocation activity, % at 5 µM; hit rate 0.3% among 190,000;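 active = nuclear translocation activity above 50% at 5 µM, with a well cell count of 50 or more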;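 also: per-cell ratio of nuclear to cytoplasmic median beta-catenin stain intensity; plate controls were DMSO negative control for no effect and GSK-3 inhibitor IX positive control for full effect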
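Test system: human HeLa cells, native beta-catenin. Compound dosing: 5 µM primary single dose, 0.1% DMSO, 0.02–20 µM confirmation series. Incubation: compound exposure 24 h at 37°C. Detection: beta-catenin immunostaining with DAPI counterstain, 20x imaging, 6 fields/well. Read-out basis: Nuclear/cytoplasmic beta-catenin signal ratio, % activation.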
NPY-Y1 antag ct – antagonizes human NPY-Y1, counter-screen to NPY-Y2 antagonists; shares compounds with NPY Y2 blocker; cell-based NPY-Y1 antagonism counterscreen; inhibition, % at 3.6 µM; hit rate 19% among 710; AID 1256; in the data active = inhibition above about 20%;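 also: cells challenged with NPY then isoproterenol with cAMP sensed through a CNG channel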
NPY2 antag conf – human NPY-Y2 antagonism, confirmation; shares compounds with NPY Y2 blocker; HEK293 NPY-Y2 CNG channel, membrane potential fluorescence; inhibition, % at 2.8 µM; hit rate 32% among 710; AID 1257;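 active = mean inhibition of triplicate wells above the hit cutoff set in the primary screen, cut at about 17% in these data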;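 also: 0% = DMSO with NPY challenge and 100% = BIIE0246 high control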
Starred values were filed as active, the others as inactive; . = no result shown; ! = a repeat was not active.

SMILES	NPY Y2 blocker	MT stabilizer	NPY-Y2 PAM-ag	NPY-Y1 antag	NPY-Y1 PAM-ag	b-catenin transl	others
O=C(c1ccco1)N1CCN(C(=O)c2cnn3c2NC(c2cccs2)CC3C(F)(F)F)CC1 (centres undefined)	0	3	-1	-4	-18	.
CCOC(=O)c1c(-c2ccc(C)o2)csc1NC(=O)CSc1nnc(C)s1	18*	3	-22	17	-22	-2	NPY-Y1 antag ct=13;NPY2 antag conf=16
Cc1ccc(SCc2cc(-c3ccc(Cl)cc3)no2)cc1	19*	1	5	6	-11	1	NPY-Y1 antag ct=13;NPY2 antag conf=17
Cc1[nH]c2ccccc2c1C(=O)NS(=O)(=O)Nc1ccc(F)cc1	.	3	15	-4	-2	-1
COC(=O)CSc1cc([N+](=O)[O-])cc2c1c(C1OCCO1)nn2-c1ccccc1	2	4	-6	4	9	-4
CC12CCC(C(=O)N(Cc3ccccc3)Cc3ccccc3)(OC1=O)C2(C)C (centres undefined)	18*	2	-31	19	-37	.	NPY-Y1 antag ct=16;NPY2 antag conf=15
O=C(CC1SC(=NCc2ccccc2)NC1=O)Nc1ccccc1 (centres undefined)	4	6	6	-1	8	.
CCc1ccc(OCCOCC(O)CNC(C)(C)C)cc1 (centres undefined)	4	7	11	0	6	-1
Cc1cccc(NC(=O)c2sc(Cl)nc2C)c1C	18*	3	1	-3	2	-3	NPY-Y1 antag ct=-1;NPY2 antag conf=2
CCn1c(O)c(N=NC(=O)c2ccc(CSc3nncn3C)cc2)c2ccccc21	1	4	6	1	25	.
C/C(CCC(=O)OC[C@H]1O[C@H](C#Cc2ccccc2)C=C[C@@H]1Oc1ccc(C)cc1)=N\O[C@@H](C)CN1CCCCc2nc(C)c(C)cc21	22*	3	-17	4	-15	.	NPY-Y1 antag ct=9;NPY2 antag conf=9
CN(C)CCCSc1nc(-c2ccccc2)nc2c1CCC2	21*	4	-13	20	-65	-2	NPY-Y1 antag ct=16;NPY2 antag conf=23*
CC(COc1cccc2ccccc12)CN1CCN(C)CC1 (centres undefined)	17*	4	1	0	-1	-4	NPY-Y1 antag ct=7;NPY2 antag conf=7
CCCCNC(=O)c1onc(CSc2ccc(F)cc2)c1C(=O)NCCCC	.	.	.	.	.	0
Cc1ccc(/C=C/C(=O)N2CCc3ccccc3C2)cc1	24*	2	-20	17	-11	.	NPY-Y1 antag ct=12;NPY2 antag conf=13
C=CCn1c(SCC(=O)N2CCc3ccccc3C2)nc2sc(C)c(C)c2c1=O	19*	3	-4	7	-12	-1	NPY-Y1 antag ct=10;NPY2 antag conf=9
CCn1c(/C=C/Nc2ccccc2)[n+](CC)c2cc(Cl)c(Cl)cc21	35*	6	4	8	0	6	NPY-Y1 antag ct=13;NPY2 antag conf=15
O=C(Nc1cccc(Cl)c1)Nc1cccc(Cl)c1	1	4	20	-3	9	12
O=C(NCCOC12CC3CC(CC(C3)C1)C2)c1cccc(Br)c1	2	3	-26	4	-26	1
Cc1noc(C)c1CSc1nc2ccccc2c(=O)n1-c1ccc(F)cc1F	25*	15	-2	18	-17	9	NPY-Y1 antag ct=20*;NPY2 antag conf=14
COC(=O)N(NC(=O)C(O)(c1ccccc1)c1ccccc1)c1ccccc1	22*	5	-11	33*	-37	3
O=C(O)CCCNc1c(C(=O)Nc2ccc(Cl)cc2)cc([N+](=O)[O-])cc1[N+](=O)[O-]	.	4	10	3	11	-1
Cc1cccc(SCc2noc(C(=O)NCC3CCCO3)c2C(=O)O)c1 (centres undefined)	10	2	-20	17	-37	0
Cc1ccc(-n2ncc3c(=O)[nH]c(SC(C)C)nc32)cc1	6	6	2	0	-17	-2
COc1cc(/C=N/Nc2nc(=O)[nH]nc2C)ccc1O	.	.	0	.	3	1
SMILES	NPY Y2 blocker	MT stabilizer	NPY-Y2 PAM-ag	NPY-Y1 antag	NPY-Y1 PAM-ag	b-catenin transl	others
O=C(Nc1nc2ccccc2s1)c1cc(-c2ccco2)nc2ccccc12	37*	7	-116	7	-111	-2	NPY-Y1 antag ct=64*;NPY2 antag conf=88*
CCCc1cc(=O)[nH]c(SCC(=O)c2cc(C)n(C)c2C)n1	19*	1	-9	3	-40	.	NPY-Y1 antag ct=4;NPY2 antag conf=11
COc1ccc(-c2[nH]ncc2CN2CCCC(C(=O)c3cccc(OC)c3)C2)cc1 (centres undefined)	.	3	2	2	-6	-1
Cc1nc2ccccc2cc1OCc1ccc(Cl)cc1	19*	1	-4	10	-70	2	NPY-Y1 antag ct=22*;NPY2 antag conf=17*
Clc1cccc(-c2nnc(SCc3nc4ccccc4[nH]3)n2Cc2ccco2)c1	4	5	-37	14	-27	-3
CC1=CC(C)(C)N(C(=O)CN2C(=O)c3ccccc3C2=O)c2ccccc21	2	6	10	-11	11	2
Cc1nn(CC2CC2)c(=O)n1-c1ccc(Oc2ccccc2)cc1	.	2	-3	1	24	-2
CN(C)CCNc1cnn(-c2ccccc2)c(=O)c1Cl	.	3	9	2	8	-1
Cc1cc2c(c(Sc3ccccc3)n1)C(=O)OC2	22*	7	5	0	13	.	NPY-Y1 antag ct=-2;NPY2 antag conf=0
CCC(=O)Nc1sc2c(c1C#N)CCC2	.	1	1	-6	16	-2
CCOc1cc(/C=N/NC(=O)C(=O)NCCCOC(C)C)cc(Br)c1O	3	3	9	6	0	.
Cc1cc(C(=O)N2CCN(Cc3ccccc3)CC2)on1	3	6	0	-2	-7	.
N=c1n(Cc2ccccc2)c2ccccc2n1Cc1ccccc1	23*	3	30	17	-1	.	NPY-Y1 antag ct=13;NPY2 antag conf=13
O=C(c1ccco1)N(CCCN1CCOCC1)c1nc(-c2ccc(Cl)cc2)cs1	30*	4	-23	41*	-44	-1
Cc1ccc(C)c(Cn2nnc3c(=O)[nH]c(C(=O)NCC4CCCO4)nc32)c1 (centres undefined)	6	4	-10	1	-7	-1
CC1=NN(c2ccccc2)C(=O)/C1=C\c1ccc(Br)s1	17*	2	-2	5	-32	-2	NPY-Y1 antag ct=31*;NPY2 antag conf=34*
COc1ccccc1C(c1nnnn1Cc1ccccc1)N1CCN(C2CCCC2)CC1 (centres undefined)	8	4	-5	6	-24	.
CCOc1ccc(Cc2c(Cl)nc(N)nc2Cl)cc1	4	5	-17	7	-17	3
O=C(Nc1cccc(N=Cc2cc(Br)cc(Br)c2O)c1)c1ccco1	17*	6	-8	-1	-14	-1	NPY-Y1 antag ct=17;NPY2 antag conf=25*
COc1ccc(C(C)=O)cc1CSc1nc2ccccc2c(=O)n1-c1ccccc1C	20*	6	-1	15	-12	-1	NPY-Y1 antag ct=11;NPY2 antag conf=13
